Calls of active or inactive are those of the source. The rule behind the calls is not given here.

The experiment concerns Escherichia coli. As to the kind of experiment: Inhibition of quorum sensing in Escherichia coli JB357 expressing green fluorescent protein assessed as reduction of OHHL-induced GFP expression after 2 hrs by fluorescence assay relative to OHHL. An outline of the steps:
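E. coli JB357 carrying Vibrio fischeri luxR-PluxI-gfp(ASV) reporter; OHHL at final 10, 20, 50 or 100 nM in culture medium, triplicate wells, with dihydropyrrol-2-one at 0–10 mg/mL. Incubated 2 h at 37 °C; GFP fluorescence read relative to solvent control (100%). ID40 taken for each OHHL level and plotted against OHHL. AIC40 is the gradient of the fit forced through origin (inhibitor mol : OHHL mmol).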
As to `CCCC(Br)C1=CC(=C(Br)Br)N(c2ccccc2)C1=O` (stereo unspecified), the Ratio stood at 1.95.

For `CCCCCCC1=CC(=C(Br)Br)N(c2ccccc2)C1=O`, the Ratio stood at 248.

As to `CC(C)CN1C(=O)C=C(Br)C1=C(Br)Br`, the Ratio came to 65. As for `CCCCC1=C(Br)/C(=C/Br)N(c2ccccc2)C1=O`, the inhibition result was “inactive”. Same read-out and setting: in the case of `O=C1C=C(Br)/C(=C/Br)N1c1ccccc1` it was “inactive”. Same read-out and setting: in the case of `CCCCN1C(=O)C=C(Br)C1=C(Br)Br` it was “inactive”; in that of `CCCCCCC1=C(Br)/C(=C/Br)N(c2ccccc2)C1=O`, “inactive”; in that of `CCCCCCC1=C(Br)/C(=C/Br)N(Cc2ccccc2)C1=O`, “inactive”.

Consider `CCCCC1=CC(=C(Br)Br)N(c2ccc(C)cc2)C1=O`, for which the inhibition entry is “inactive”. Turning to `CCCCCCC1=C(Br)/C(=C/Br)N(CCCC)C1=O`, the inhibition entry was “inactive”.

Turning to `O=C1C=C(Br)C2(CBr)OCCCN3C(=O)C=C(Br)C3(CBr)OCCCN12` (stereo unspecified), the Ratio worked out at 112.

On to `CCCCCCCCCCCCN1C(=O)C=C(Br)C1=C(Br)Br`, for which the inhibition result was “inactive”.

Regarding `CCCCC1=C(Br)/C(=C/Br)N(Cc2ccccc2)C1=O`, the inhibition entry is “inactive”.

With `CCCCC1=CC(=C(Br)Br)N(CCCC)C1=O`, the inhibition entry is “inactive”. The same measure, in the same setting: the value for `CCCCCCC1=CC(=C(Br)Br)N(CCCC)C1=O` was “inactive”. Turning to `CCCC(O)C1=CC(=C(Br)Br)N(Cc2ccccc2)C1=O` (stereo unspecified), the inhibition result was “inactive”. Still for that read-out and setting: the value for `CCCCCC(Br)C1=CC(=C(Br)Br)N(Cc2ccccc2)C1=O` (stereo unspecified) was “inactive”. Consider `CCCCC1=C(Br)/C(=C/Br)N(CCCC)C1=O`, for which the Ratio came out at 279. Turning to `CCCCCCCCN1C(=O)C=C(Br)C1=C(Br)Br`, the inhibition entry is “inactive”. Still for that read-out and setting: in the case of `CCCC(Br)C1=CC(=C(Br)Br)N(Cc2ccccc2)C1=O` (stereo unspecified) it was “inactive”; in that of `CCCCCC(O)C1=CC(=C(Br)Br)N(c2ccccc2)C1=O` (stereo unspecified), “inactive”. As to `O=C1C=C(Br)C2(CBr)OCCN3C(=O)C=C(Br)C3(CBr)OCCN12` (stereo unspecified), the Ratio was 78. `CCCC(O)C1=CC(=C(Br)Br)N(c2ccccc2)C1=O` (stereo unspecified): the inhibition result is “inactive”.

With `CCCCC1=CC(=C(Br)Br)N(Cc2ccccc2)C1=O`, the Ratio was determined as 220.

Consider `CCCCCCC1=CC(=C(Br)Br)N(Cc2ccccc2)C1=O`, for which the Ratio was found to be 140.

For `CCCCC1=CC(=C(Br)Br)N(c2ccccc2)C1=O`, the Ratio worked out at 97. Same read-out and setting: in the case of `O=C1C=C(Br)C(=C(Br)Br)N1Cc1ccccc1` it was 150. Take `CCCCCCN1C(=O)C=C(Br)C1=C(Br)Br`: the inhibition result is “inactive”. With `CC(C)CN1C(=O)C=C(Br)/C1=C/Br`, the inhibition entry was “inactive”. The same measure, in the same setting: the value for `CCCCCCCCCCCCN1C(=O)C=C(Br)/C1=C/Br` was “inactive”; that for `CCCCCCN1C(=O)C=C(Br)/C1=C/Br` was “inactive”. As for `CCCCCCCCN1C(=O)C=C(Br)/C1=C/Br`, the Ratio was found to be 20. Still for that read-out and setting: in the case of `O=C1C=C(Br)/C(=C/Br)N1Cc1ccccc1` it was 26. Consider `CCCCCC(O)C1=CC(=C(Br)Br)N(Cc2ccccc2)C1=O` (stereo unspecified), for which the inhibition result is “inactive”. `CCCCN1C(=O)C=C(Br)/C1=C/Br`: the Ratio was 19. For the molecule `CCCCCC(Br)C1=CC(=C(Br)Br)N(c2ccccc2)C1=O` (stereo unspecified), the inhibition entry is “inactive”.

The values above are taken from ChEMBL document CHEMBL3627704, “Synthesis, quorum sensing inhibition and docking studies of 1,5-dihydropyrrol-2-ones” (Bioorg Med Chem, 2015).
